This passage reports Ki, IC50 and Ratio Ki results from ChEMBL document CHEMBL1153857, “1,4-Diazepanes derived from (S)-serine--homopiperazines with improved sigma(1) (sigma) receptor affinity and selectivity” (Eur J Med Chem, 2009).

Assay [1] in a line: Displacement of [3H]ditolylguanidine from sigma 2 receptor in rat liver membrane by liquid scintillation analyzer. The format is cell membranes. The gist of the method: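 Rat liver membranes (about […] protein) incubated with 3 nM [3H]-ditolylguanidine plus 100 nM (+)-pentazocine to mask sigma1 sites, with at least 6 test concentrations, in 50 mM Tris-HCl pH 8.0, 120 min at 25 °C. Stopped with ice-cold 10 mM Tris pH 8.0, filtered on PEI-soaked GF/B, washed three times, scintillation counted. […] Triplicates; Ki reported.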
A general note: In a radioligand displacement assay an active substance lowers the binding of a labelled ligand.

Another assay concerns the target Mu-type opioid receptor (Homo sapiens, UniProt P35372). Description: Displacement of radioligand from mu opioid receptor. The gist of the method:
(§1)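 Competition binding, first screened at two test concentrations. Exact Ki determined only when binding inhibition at the higher concentration was considerable.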

Assay [2] is described as follows: Selectivity for sigma 1 receptor in guinea pig brain membrane over sigma 2 receptor in rat liver membrane. The format is cell membranes.
A short description of assay [3]: Displacement of radioligand from phencyclidine binding site of NMDA receptor. Summed up: as §1
Assay [4] addresses Sigma non-opioid intracellular receptor 1 (Cavia porcellus, UniProt Q60492). As to the kind of experiment: Displacement of [3H](+)-pentazocine from sigma 1 receptor in guinea pig brain membrane by liquid scintillation analyzer. The format is cell membranes. Summed up: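 Guinea pig brain membranes (about […] protein) incubated with 3 nM [3H]-pentazocine and at least 6 test concentrations in 50 mM Tris-HCl pH 7.4, 120 min at 37 °C. Filtration through PEI-presoaked GF/B filters, four cold-buffer washes, scintillation counting. Non-specific binding with excess haloperidol. Triplicates; IC50 by non-linear regression, Ki reported.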

For assay [5], the target named is Kappa-type opioid receptor (Homo sapiens, UniProt P41145). Description: Displacement of [3H]U-69593 from kappa opioid receptor. Summed up: as §1
Chain of Kappa-type opioid receptor (P41145 whole entry): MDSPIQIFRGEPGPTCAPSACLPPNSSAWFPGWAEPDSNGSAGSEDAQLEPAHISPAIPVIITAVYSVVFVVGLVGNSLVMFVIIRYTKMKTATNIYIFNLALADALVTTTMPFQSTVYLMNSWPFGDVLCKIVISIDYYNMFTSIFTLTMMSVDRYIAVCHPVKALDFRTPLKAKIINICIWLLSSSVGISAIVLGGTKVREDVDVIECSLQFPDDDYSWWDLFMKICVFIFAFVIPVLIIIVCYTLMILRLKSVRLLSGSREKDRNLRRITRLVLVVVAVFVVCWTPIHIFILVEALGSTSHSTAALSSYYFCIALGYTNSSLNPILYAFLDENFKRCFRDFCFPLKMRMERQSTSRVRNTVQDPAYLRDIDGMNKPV

Chain of Sigma non-opioid intracellular receptor 1 (Q60492 whole entry): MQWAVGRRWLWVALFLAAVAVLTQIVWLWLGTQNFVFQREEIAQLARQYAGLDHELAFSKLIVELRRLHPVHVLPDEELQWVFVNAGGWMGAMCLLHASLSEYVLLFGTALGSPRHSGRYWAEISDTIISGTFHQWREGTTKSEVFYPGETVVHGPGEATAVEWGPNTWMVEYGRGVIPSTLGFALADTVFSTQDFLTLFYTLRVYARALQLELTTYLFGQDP
Chain of Mu-type opioid receptor (P35372 whole entry): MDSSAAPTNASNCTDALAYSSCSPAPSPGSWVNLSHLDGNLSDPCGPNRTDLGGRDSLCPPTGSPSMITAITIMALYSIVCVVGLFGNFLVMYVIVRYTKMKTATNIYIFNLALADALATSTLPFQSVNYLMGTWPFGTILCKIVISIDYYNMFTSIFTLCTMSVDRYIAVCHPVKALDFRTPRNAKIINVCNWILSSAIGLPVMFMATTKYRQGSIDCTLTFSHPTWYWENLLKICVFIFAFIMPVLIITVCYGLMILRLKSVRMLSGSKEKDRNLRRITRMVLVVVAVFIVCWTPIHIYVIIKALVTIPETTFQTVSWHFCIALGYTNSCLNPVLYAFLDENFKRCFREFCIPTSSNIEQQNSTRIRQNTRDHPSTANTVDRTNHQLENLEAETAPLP

Turning to `OC[C@H]1CN(Cc2ccccc2)CCCN1Cc1ccccc1`, the Ki in assay [1] came to 374 nM; in assay [4], 7.4 nM. The IC50 (on Mu-type opioid receptor; in assay [3]; in assay [5]) was greater than 10 µM throughout. Further, the Ratio Ki in assay [2] came to 53.

`COC(CN1CCN(Cc2ccccc2)[C@@H](CO)C1)OC`: the Ki in assay [1] and in assay [4] was greater than 10000 nM each time.

As to `OC[C@H]1CN(Cc2ccccc2)CCN1Cc1ccccc1`, the Ki turned out to be 177 nM in assay [1] and 38 nM in assay [4]. Besides, the Ratio Ki in assay [2] was 5.

Turning to `COC(CN1CCCN(Cc2ccccc2)[C@@H](CO)C1)OC`, the Ki in assay [1] is 9010 nM; in assay [4] it was 320 nM. Besides, the IC50 (at Mu-type opioid receptor; in assay [3]; in assay [5]) was greater than 10 µM each time. In assay [2], the Ratio Ki was 28.

As usually defined, the Ki is a dissociation constant, usually derived from enzyme kinetics or from competition with a known ligand. A low value points to a stronger hold on the target. The term IC50 denotes the concentration that gives 50% inhibition. Read a low IC50 as greater potency.
